Results: ChEMBL document CHEMBL1926544, “Tyrosine-based 1-(S)-[3-hydroxy-2-(phosphonomethoxy)propyl]cytosine and -adenine ((S)-HPMPC and (S)-HPMPA) prodrugs: synthesis, stability, antiviral activity, and in vivo transport studies” (J Med Chem, 2011)

What was measured:
[1] = Antiviral activity against Cowpox virus Brighton infected in HFF cells incubated for 3 days by plaque reduction assay; format: functional, cell-based, Cowpox virus (Brighton Red)
Vaccinia virus = experiment: Antiviral activity against Vaccinia virus Copenhagen infected in HFF cells incubated for 3 days by plaque reduction assay; format: functional, organism-based, Orthopoxvirus vaccinia
Human alphaherpesvirus 1 = experiment: Antiviral activity against HSV1 KOS infected in HFF cells incubated for 3 days by plaque reduction assay; format: functional, organism-based
Outline: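 HFF monolayer plaque reduction, about 100 plaques per well. Drug overlay (100 µM down to 0.03 µM), about 3 days incubation, crystal violet staining, macroscopic plaques counted. IC50 from regression of % plaque reduction relative to no-drug wells. Duplicate; acyclovir run as positive control.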

Human betaherpesvirus 5 = experiment: Antiviral activity against HCMV Towne infected in HFF cells incubated for 10 days by plaque reduction assay; format: functional, organism-based
Outline: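 Towne strain (plaque-purified P0) on HFF cells, about 100 plaques per well. Drug overlay (100 µM down to 0.03 µM), about 10 days incubation, crystal violet staining, microscopic plaques counted. IC50 from regression of % plaque reduction versus no-drug wells. Duplicate; ganciclovir as positive control.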

KB = experiment: Cytotoxicity against human KB cells after 48 hrs by crystal violet staining based spectrophotometric analysis; format: cell-based
Outline: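 KB cells at 5000 per well, left overnight at 37 °C. Compound added at eight concentrations in triplicate, 48 h at 37 °C in CO2 (two population doublings). Cells ethanol-fixed and crystal violet stained; dye eluted with acidified ethanol, read at 570 nm. IC50 by regression of % inhibition against log concentration.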

HFF = experiment: Cytotoxicity against HFF cells after 48 hrs by visual cytotoxicity observation assay; format: cell-based, Homo sapiens
[2] = Half life in phosphate buffer at pH 6.5 at 37 degC by LC/MS analysis; format: physicochemical
[3] = Half life in phosphate buffer at pH 7.4 at 37 degC assessed as half life by LC/MS analysis; format: physicochemical
[4] = Half life in Sprague-Dawley rat intestinal homogenate at pH 6.5 by LC/MS analysis; format: ADME, tissue-based, Intestine
Outline: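 Compound stock (1 mg/ml, 400 µL) mixed with 260 µL buffer and 140 µL homogenate, 37 °C. Samples taken over time, quenched with methanol, centrifuged, supernatant analysed by LC-MS (C18, acetonitrile gradient in ammonium acetate pH 5.5). Run separately for each phosphorus diastereomer.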

Plasma [5] = experiment: Drug level in CFW Swiss-Webster mouse plasma assessed as (S)-cHPMPA levels dosed at 10 mg equivalent of (S)-9-[3-hydroxy-2-(phosphonomethoxy)propyl]adenine/kg, po by LC-MS analysis; format: ADME, organism-based; conditions: in vivo
Outline: (§1)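 CFW Swiss-Webster mice, 4 weeks old, 25 g, fasted 18 h with water. Prodrug given by gavage in water at 10 mg eq (of HPMPA)/kg. Plasma by cardiac puncture at 1, 2, 3, 4 and 8 h, 5 mice per time point, one sample per mouse. Solid-phase extraction, then LC-MS (ESI positive) against internal-standard calibration curves.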

Plasma [6] = experiment: Drug level in CFW Swiss-Webster mouse plasma dosed at 10 mg equivalent of (S)-9-[3-hydroxy-2-(phosphonomethoxy)propyl]adenine/kg, po by LC-MS analysis; format: ADME, organism-based; conditions: in vivo; outline: as §1
[7] = Orthopoxvirus vaccinia, Copenhagen, HFF, 72 h
[8] = Human alphaherpesvirus 1, KOS, HFF, 72 h
[9] = Human betaherpesvirus 5, Towne, HFF, 240 h

| Compound | IC50 ([1]; Cowpox virus, HFF, 72 h) [µM] | IC50 (Human alphaherpesvirus 1; [8]) [µM] | IC50 (Human betaherpesvirus 5; [9]) [µM] | IC50 (KB) [µM] | IC50 (HFF; Homo sapiens, HFF, 48 h) [µM] | half-life [2] [h] | half-life [3] [h] | half-life [4] [h] | other results |
| --- | --- | --- | --- | --- | --- | --- | --- | --- | --- |
| Nc1ncnc2c1ncn2C[C@@H](CO)OCP(=O)(O)O | 4 | 35 | 0.41 | > 100 | 100 |  |  |  | IC50 (Vaccinia virus; [7]): 2 µM |
| COC(=O)[C@@H](N)Cc1ccc(OP2(=O)CO[C@@H](Cn3ccc(N)nc3=O)CO2)cc1 (mixture of isomers) | 50 | 25 | 0.23 | > 100 | > 100 |  |  |  | IC50 (Vaccinia virus; [7]): 4 µM |
| Nc1ccn(C[C@H]2COP(=O)(O)CO2)c(=O)n1 [CYCLIC CIDOFOVIR] | 30 | 50 |  | > 100 | > 100 |  |  |  |  |
| COC(=O)[C@@H](N)Cc1ccc(O[P@]2(=O)CO[C@@H](Cn3ccc(N)nc3=O)CO2)cc1 |  |  |  |  |  | 0.933 | 0.317 | < 0.5 |  |
| COC(=O)[C@H](Cc1ccc(OP2(=O)CO[C@@H](Cn3ccc(N)nc3=O)CO2)cc1)NC(=O)[C@@H](N)C(C)C (mixture of isomers) | 30 | 15 | < 0.1 | > 100 |  |  |  |  | IC50 (Vaccinia virus; [7]): 20 µM |
| CC(C)(C)NC(=O)[C@H](N)Cc1ccc(O[P@@]2(=O)CO[C@@H](Cn3ccc(N)nc3=O)CO2)cc1 |  |  |  |  |  | 28.9 | 10.5 | 28.9 |  |
| COC(=O)[C@@H](N)Cc1ccc(O[P@]2(=O)CO[C@@H](Cn3cnc4c(N)ncnc43)CO2)cc1 |  |  |  |  |  | 0.917 |  | < 0.5 |  |
| COC(=O)[C@H](N)Cc1ccc(O[P@]2(=O)CO[C@@H](Cn3ccc(N)nc3=O)CO2)cc1 |  |  |  |  |  | 1.52 | 0.35 | 1.2 |  |
| CC(C)OC(=O)[C@@H](N)Cc1ccc(OP2(=O)CO[C@@H](Cn3ccc(N)nc3=O)CO2)cc1 (mixture of isomers; form 2) |  |  |  |  |  |  |  |  | IC50 ([1]; hff): 10 µM; IC50 (Vaccinia virus; hff): 8 µM; IC50 (Human alphaherpesvirus 1; hff): 3 µM; IC50 (Human betaherpesvirus 5; hff): 0.22 µM |
| CC(C)CNC(=O)[C@@H](N)Cc1ccc(OP(=O)(O)CO[C@H](CO)Cn2cnc3c(N)ncnc32)cc1 | 3 | 45 | 0.29 | > 100 | 100 |  |  |  | IC50 (Vaccinia virus; [7]): 0.5 µM |
| CC(C)CNC(=O)[C@@H](N)Cc1ccc(O[P@]2(=O)CO[C@@H](Cn3cnc4c(N)ncnc43)CO2)cc1 |  |  |  |  |  | 2.03 | 0.433 | 1.9 |  |
| CC(C)(C)NC(=O)[C@H](N)Cc1ccc(O[P@]2(=O)CO[C@@H](Cn3ccc(N)nc3=O)CO2)cc1 |  |  |  |  |  | 3.5 | 1 | 3.85 |  |
| Nc1nc2c(ncn2COCCO)c(=O)[nH]1 [ACYCLOVIR] |  | 0.6 |  |  |  |  |  |  |  |
| Nc1ccn(C[C@@H](CO)OCP(=O)(O)O)c(=O)n1 [CIDOFOVIR] | 30 |  | 0.28 | > 100 | 100 |  |  |  |  |
| CC(C)OC(=O)[C@@H](N)Cc1ccc(O[P@]2(=O)CO[C@@H](Cn3ccc(N)nc3=O)CO2)cc1 |  |  |  |  |  | 2.02 | 0.367 | < 0.5 |  |
| C/C(=N\NC(N)=S)c1ccccn1 |  |  |  | 3 |  |  |  |  |  |
| COC(=O)[C@H](N)Cc1ccc(OP2(=O)CO[C@@H](Cn3ccc(N)nc3=O)CO2)cc1 (mixture of isomers) | 35 | 35 | 0.2 | > 100 | > 100 |  |  |  | IC50 (Vaccinia virus; [7]): 25 µM |

| Compound | IC50 ([1]; Cowpox virus, HFF, 72 h) [µM] | IC50 (Human alphaherpesvirus 1; [8]) [µM] | IC50 (Human betaherpesvirus 5; [9]) [µM] | IC50 (KB) [µM] | IC50 (HFF; Homo sapiens, HFF, 48 h) [µM] | half-life [2] [h] | half-life [3] [h] | half-life [4] [h] | other results |
| --- | --- | --- | --- | --- | --- | --- | --- | --- | --- |
| CC(C)CNC(=O)[C@@H](N)Cc1ccc(OP2(=O)CO[C@@H](Cn3cnc4c(N)ncnc43)CO2)cc1.Cl (mixture of isomers; form 2) |  |  |  |  |  |  |  |  | IC50 ([1]; hff): 2 µM; IC50 (Vaccinia virus; hff): 1.5 µM; IC50 (Human alphaherpesvirus 1; hff): 35 µM; IC50 (Human betaherpesvirus 5; hff): 1.3 µM; IC50 (HFF; hff): 100 µM; Drug uptake (Plasma [5]): 80%; Drug uptake (Plasma [6]): 20% |
| CC(C)CNC(=O)[C@@H](N)Cc1ccc(OP2(=O)CO[C@@H](Cn3cnc4c(N)ncnc43)CO2)cc1 (mixture of isomers; form 1) |  | 50 |  | > 100 | > 100 |  |  |  | IC50 ([1]; hff): 7 µM; IC50 (Vaccinia virus; hff): 4.5 µM; IC50 (Human betaherpesvirus 5; hff): 0.3 µM |
| COC(=O)[C@@H](N)Cc1ccc(O[P@@]2(=O)CO[C@@H](Cn3ccc(N)nc3=O)CO2)cc1 |  |  |  |  |  | 4.27 | 2.02 | < 0.5 |  |
| Nc1ncnc2c1ncn2C[C@H]1COP(=O)(O)CO1 | 0.6 | 30 | 1.3 | > 100 | 100 |  |  |  | IC50 (Vaccinia virus; [7]): 1 µM |
| CC(C)OC(=O)[C@@H](N)Cc1ccc(O[P@@]2(=O)CO[C@@H](Cn3ccc(N)nc3=O)CO2)cc1 |  |  |  |  |  | 12.8 | 3.98 | < 0.5 |  |
| COC(=O)[C@H](Cc1ccc(O[P@@]2(=O)CO[C@@H](Cn3cnc4c(N)ncnc43)CO2)cc1)NC(=O)[C@@H](N)C(C)C |  |  |  |  |  | 5.77 | 1.1 | < 0.5 |  |
| Nc1nc2c(ncn2COC(CO)CO)c(=O)[nH]1 [GANCICLOVIR] |  |  | 0.14 |  | > 100 |  |  |  |  |
| CC(C)(C)NC(=O)[C@H](N)Cc1ccc(OP2(=O)CO[C@@H](Cn3ccc(N)nc3=O)CO2)cc1 (mixture of isomers) | 20 | 1.5 | < 0.1 | > 100 | > 100 |  |  |  | IC50 (Vaccinia virus; [7]): 10 µM |
| COC(=O)[C@@H](N)Cc1ccc(OP2(=O)CO[C@@H](Cn3cnc4c(N)ncnc43)CO2)cc1 (mixture of isomers; form 2) |  |  |  |  |  |  |  |  | IC50 ([1]; hff): 3.5 µM; IC50 (Human alphaherpesvirus 1; hff): 35 µM |
| CC(C)CNC(=O)[C@@H](N)Cc1ccc(OP2(=O)CO[C@@H](Cn3cnc4c(N)ncnc43)CO2)cc1 (mixture of isomers; form 3) |  |  |  |  |  |  |  |  | IC50 ([1]; hff): 2.5 µM; IC50 (Vaccinia virus; hff): 1 µM; IC50 (Human betaherpesvirus 5; hff): 0.55 µM |
| COC(=O)[C@H](Cc1ccc(OP2(=O)CO[C@@H](Cn3cnc4c(N)ncnc43)CO2)cc1)NC(=O)[C@@H](N)C(C)C (mixture of isomers) | 8 | 35 | 0.3 | > 100 | > 100 |  |  |  | IC50 (Vaccinia virus; [7]): 4 µM |
| CC(C)OC(=O)[C@@H](N)Cc1ccc(OP2(=O)CO[C@@H](Cn3ccc(N)nc3=O)CO2)cc1 (mixture of isomers; form 1) |  |  | 0.12 | > 100 | > 100 |  |  |  | IC50 ([1]; hff): 40 µM; IC50 (Vaccinia virus; hff): 30 µM; IC50 (Human alphaherpesvirus 1; hff): 20 µM |
| COC(=O)[C@@H](N)Cc1ccc(O[P@@]2(=O)CO[C@@H](Cn3cnc4c(N)ncnc43)CO2)cc1 |  |  |  |  |  | 5.5 |  | < 0.5 |  |
| CC(C)CNC(=O)[C@@H](N)Cc1ccc(O[P@@]2(=O)CO[C@@H](Cn3cnc4c(N)ncnc43)CO2)cc1 |  |  |  |  |  | 12.8 | 3.85 | 12.8 |  |
| COC(=O)[C@@H](N)Cc1ccc(OP2(=O)CO[C@@H](Cn3cnc4c(N)ncnc43)CO2)cc1 (mixture of isomers; form 1) | 7 | 25 | 0.45 | > 100 | > 100 |  |  |  | IC50 (Vaccinia virus; [7]): 3 µM |
| COC(=O)[C@H](Cc1ccc(O[P@]2(=O)CO[C@@H](Cn3cnc4c(N)ncnc43)CO2)cc1)NC(=O)[C@@H](N)C(C)C |  |  |  |  |  | 1.58 | 0.25 | < 0.5 |  |
| COC(=O)[C@H](N)Cc1ccc(O[P@@]2(=O)CO[C@@H](Cn3ccc(N)nc3=O)CO2)cc1 |  |  |  |  |  | 6.42 | 2.1 | 3.5 |  |
